From PubChem
KCNQ1 inh – inhibitors of human KCNQ1 potassium channel; P51787; CHO-K1 KCNQ1, FluxOR thallium flux fluorescence; stronger effect = higher value; B-score at 10 µM; 310,000 tested, 1.3% active; AID 2642;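 active = compounds whose thallium flux B-score, printed positive for inhibition, exceeds three library SD while starting fluorescence stays within three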;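 note: channel opened by potassium depolarization with thallium stimulus after 20 min compound exposure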
hERG protect – shields human hERG channel from block by proarrhythmic agents; Q12809; CHO-hERG, FluxOR thallium flux, dofetilide IC70 present; activation (rescue from dofetilide block), less the hit threshold, % at 10 µM; 310,000 tested, 0.51% active;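 active = activation above the mean of controls blocked by dofetilide plus 5 SD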;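 note: thallium influx through hERG after potassium depolarization seen as dye fluorescence rise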
Target sequence (Q12809 whole entry, looked up): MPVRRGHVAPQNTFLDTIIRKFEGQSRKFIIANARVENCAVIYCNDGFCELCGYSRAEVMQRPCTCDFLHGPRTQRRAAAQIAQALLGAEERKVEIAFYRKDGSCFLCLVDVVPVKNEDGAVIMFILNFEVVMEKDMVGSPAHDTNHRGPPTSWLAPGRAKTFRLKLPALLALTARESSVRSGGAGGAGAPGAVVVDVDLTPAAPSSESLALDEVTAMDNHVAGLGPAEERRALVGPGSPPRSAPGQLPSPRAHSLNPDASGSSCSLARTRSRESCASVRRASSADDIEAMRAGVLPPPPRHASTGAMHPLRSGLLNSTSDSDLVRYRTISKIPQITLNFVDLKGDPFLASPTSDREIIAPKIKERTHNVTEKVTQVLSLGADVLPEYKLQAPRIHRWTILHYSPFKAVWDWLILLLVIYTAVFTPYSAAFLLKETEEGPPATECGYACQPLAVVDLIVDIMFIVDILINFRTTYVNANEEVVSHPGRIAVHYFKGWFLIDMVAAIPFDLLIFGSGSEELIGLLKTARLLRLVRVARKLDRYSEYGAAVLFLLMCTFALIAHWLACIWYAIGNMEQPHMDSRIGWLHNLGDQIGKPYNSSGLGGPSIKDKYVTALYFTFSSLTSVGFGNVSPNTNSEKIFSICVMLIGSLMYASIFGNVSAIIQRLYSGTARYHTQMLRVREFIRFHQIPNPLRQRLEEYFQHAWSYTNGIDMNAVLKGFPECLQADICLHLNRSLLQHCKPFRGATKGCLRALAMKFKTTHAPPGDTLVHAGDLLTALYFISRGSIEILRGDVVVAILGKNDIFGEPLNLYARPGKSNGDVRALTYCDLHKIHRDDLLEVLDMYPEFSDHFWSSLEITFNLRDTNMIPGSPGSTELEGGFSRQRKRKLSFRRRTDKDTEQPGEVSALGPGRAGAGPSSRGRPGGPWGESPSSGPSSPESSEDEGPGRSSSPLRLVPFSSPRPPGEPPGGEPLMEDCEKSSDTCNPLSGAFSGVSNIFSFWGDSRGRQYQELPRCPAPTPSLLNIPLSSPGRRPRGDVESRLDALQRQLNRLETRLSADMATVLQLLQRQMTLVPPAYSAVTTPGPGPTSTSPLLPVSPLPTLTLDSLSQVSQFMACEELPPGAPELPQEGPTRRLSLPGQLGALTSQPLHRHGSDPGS
Kir21 inh – Kir2.1 (mouse) channel inhibition; P35561; HEK293-Kir2.1, FluxOR thallium flux fluorescence; stronger effect = lower value; B-score at 10 µM; 310,000 tested, 0.85% active; AID 1672;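 active = fluorescence ratio B-score at or below minus 3 SD of library scores, with starting-brightness B-score within 2 SD, cut at about -4.2 in these data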;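 note: channel flux triggered by added potassium and thallium sulfate stimulus; B-score of peak minus minimum fluorescence over baseline after thallium stimulus; more negative B-score means stronger Kir2.1 block with less thallium influx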
KCNK9 block – human KCNK9 channel inhibition; Q9NPC2; HEK293 KCNK9, FluxOR thallium flux fluorescence; stronger effect = lower value; B-score at 10 µM; 310,000 tested, 1.2% active; AID 488922;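 active = ratio B-score over 3 SD below the library mean, with starting fluorescence within 5 SD of its mean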;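 note: negative B-score means less thallium flux so channel inhibition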
KCNK3 inh – human KCNK3 channel inhibition, primary screen. CHO-KCNK3 thallium flux, FluxOR fluorescence; stronger effect = lower value. B-score at 10 µM. AID 602410. 340,000 tested, 0.84% active;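 active = B-score under library mean minus 4 SD, starting fluorescence ratio at most library mean plus 5 SD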;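 note: more negative B-score means stronger inhibition of thallium flux through KCNK3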
KCNQ1 act – human KCNQ1 channel potentiation or activation | CHO-K1 KCNQ1, thallium flux FluxOR fluorescence; stronger effect = higher value | B-score at 10 µM | 310,000 tested, 0.35% active;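 active = fluorescence ratio B-score, a plate-corrected score, at least three library SD, with initial intensity B-score within 5 SD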
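Assay system: CHO-K1 cells stably expressing KCNQ1. Medium: assay buffer for compound exposure, DMSO matched across wells. Timing: 37 °C overnight plating, 90-min dark dye load, 20-min compound pretreatment. Signal: kinetic FluxOR fluorescence, 10 s baseline plus 110 s post-stimulus.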
KCNK9 inh conf – human KCNK9 inhibitor confirmation; 4,900 tested, 43% active; shares compounds with KCNK9 block; HEK293 KCNK9 cells, FluxOR thallium flux fluorescence; inhibition, % at 10 µM; AID 492992;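 active = thallium signal inhibited by more than 5 SD of the compound-free buffer control wells, on both duplicate plates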;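 note: 0% = assay buffer control wells without compound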
Kir21 sel – tests whether KCNK9 modulators also affect mouse Kir2.1; Kir2.1 cells, FluxOR thallium flux fluorescence; shares compounds with KCNK9 block; 4,900 tested, 4% active; inhibition, % at 10 µM;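 active = thallium signal drop more than 5 SD beyond the mean of the no-compound control wells, seen in both duplicate plates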;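 note: signal is fluorescence rise after thallium addition divided by baseline fluorescence; plate controls were assay buffer only for no effect and full block by chlorpromazine control for full effect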
KCNK9 uninduced – non-induced cell nonspecific activity of KCNK9 modulators | shares compounds with KCNK9 block | non-induced KCNK9-HEK293, FluxOR thallium flux | inhibition, % at 10 µM | 4,900 tested, 40% active | AID 492997;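 active = thallium signal drop beyond 5 SD of the untreated control mean, on both duplicate plates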;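 note: plate controls were buffer only IC0 wells for no effect and SID17386958 at its maximal inhibitory level for full effect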
KCNK3 confirm – confirmation of human KCNK3 two-pore domain potassium channel inhibitors | shares compounds with KCNK3 inh | CHO-KCNK3 thallium flux, FluxOR fluorescence; 0% buffer, 100% carvedilol maximal block | ratio percent of control, % at 10 µM | 2,400 tested, 99% active;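 active = ratio percent of control, averaged over triplicates, above buffer control mean plus 5 SD, cut at about 64% in these data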;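 note: ratio is the fluorescence rise from min to max over baseline after thallium stimulus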
KCNK3 noninduced – KCNK3 inhibitor counter-screen hit in non-induced cells | 2,400 tested, 40% active | shares compounds with KCNK3 inh | thallium flux ratio (lower = more inhibition) at 10 µM | non-induced KCNK3 parental cells, FluxOR thallium flux; stronger effect = lower value;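 active = thallium flux ratio, averaged over three wells, more than 5 SD below the buffer control mean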;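 note: host cells are CHO cells without KCNK3 induction; ratio is peak minus trough fluorescence over baseline then normalized to buffer controls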
Active calls of the source: *; i = inactive; . = no result given. A selection: hits, their analogues and other compounds. The true share with any hit is near 3.7%.

SMILES | KCNQ1 inh | hERG protect | Kir21 inh | KCNK9 block | KCNK3 inh | KCNQ1 act | KCNK9 inh conf | Kir21 sel | KCNK9 uninduced | KCNK3 confirm | KCNK3 noninduced
COc1cc2c(c3oc(-c4ccccc4)cc(=O)c13)C=CC(C)(C)O2 | i | -10.2 | 0.07 | -9.36* | -8.8* | i | 43.5%* | i | i | 122.3* | 0.145*
Cn1c(SCC(=O)Nc2ccc(C(N)=O)cc2)nnc1-c1cccs1 | i | -4.9 | -0.03 | i | i | i | . | . | . | . | .
O/N=C(\c1ccc(Cl)cc1Cl)c1ncc(C(F)(F)F)cc1Cl | i | -10.7 | -1.19 | -13.3* | -9.8* | i | 61.5%* | i | 44.0%* | 97.0* | 0.136*
N#CC(C#N)=c1ccc2c(c1)N1C3=C(CCCC3)CC3CCCCC31N=2 (stereo not given) | 14* | -28.4 | 1.1 | -15.9* | -9.75* | i | 67.0%* | i | 45.0%* | 130.3* | 0.11*
Fc1ccc(N2CCN(C(c3cccs3)c3nnnn3CCc3ccccc3)CC2)cc1 (stereo not given) | i | -5.2 | 1.08 | -12.6* | -11.8* | i | 68.0%* | i | 32.0%* | 125.7* | 0.148*
CCCN1C(=O)/C(=C/c2ccco2)SC1=Nc1ccc(OC)cc1 | i | -5.0 | -2.02 | i | i | i | . | . | . | . | .
CN1CCc2c(n(CC(O)CN(CCO)CCO)c3ccccc23)C1=O (stereo not given) | i | -7.8 | -0.64 | i | i | i | . | . | . | . | .
O=C(Oc1cccnc1)c1ccco1 | i | 2.8 | 0.2 | i | i | i | . | . | . | . | .
COc1ccc(OC)c(CCNC(=O)c2cccc(NC(=O)C3=C(C)OCCS3)c2)c1 | i | -21.6 | 0.46 | -8.16* | -11* | i | 37.5%* | i | i | 97.0* | i
O=C(c1cc2cc(F)ccc2[nH]1)N1CCN(c2cccc(Cl)c2)CC1 | i | -6.2 | -0.92 | i | i | i | i | i | i | . | .
O=C(/C(N=Nc1cccc(C(F)(F)F)c1)=C(/O)c1cccs1)C(F)(F)F | 10* | -14.8 | -1.72 | -8.84* | i | i | i | i | i | 67.0* | i
CCN(C(=O)c1ccc2c(Cl)c3c(nc2c1)CCC3)c1ccc(C)c(C)c1 | i | -16.0 | 0.52 | i | i | i | i | i | i | . | .
Cc1ccsc1CN(C)CC(=O)Nc1ccc([N+](=O)[O-])cc1Cl | i | -10.5 | 1.35 | -20.6* | -9.55* | i | 64.5%* | i | 48.5%* | 135.0* | 0.126*
COc1ccc(C2CC(c3ccc4ccccc4c3)=NN2C(=O)CNC2CCCCC2)cc1 (stereo not given) | i | -29.5 | -1.51 | -8.9* | -10.6* | i | 44.5%* | i | 29.5%* | 132.7* | i
COc1ccc(/C=N/NC(=O)c2ccoc2C)cc1COc1c(C)cccc1C | 12* | -14.0 | -0.65 | -11.4* | -12.8* | i | 47.5%* | i | i | 113.0* | 0.138*
CCOc1ccc(NC(=O)c2ccc3c(c2)OCCO3)cc1S(=O)(=O)N(CC)CC | . | . | . | . | i | . | . | . | . | . | .
CCOCC(=O)Nc1cc(C(F)(F)F)ccc1Oc1cccc(Br)c1 | i | -3.6 | 0.6 | -11.7* | i | i | 74.0%* | i | 54.5%* | 99.3* | i
CCOC(=O)C1CCN(C(=O)COc2ccc(Br)cc2Br)CC1 | i | -14.1 | -1.96 | i | i | i | . | . | . | . | .
CCN1C(=O)N[C@@H](c2cccs2)C(C(C)=O)=C1C | i | -2.3 | 1.33 | i | i | i | . | . | . | . | .
C=CCNC(=S)Nc1ccc(Cl)cc1 | i | -9.2 | 2.67 | i | i | i | . | . | . | . | .
Cc1ccc(CNC(=O)CCNC(=O)c2ccc([N+](=O)[O-])cc2)cc1 | . | . | . | . | i | . | . | . | . | . | .
CCOC(=O)C1(Cc2ccccc2C(F)(F)F)CCN(Cc2ccc(COC)o2)CC1 | i | -8.8 | -0.4 | i | i | i | i | i | i | . | .
O=C(Nc1cccc(-c2cn3c(n2)SCC3)c1)c1ccc(Br)o1 | i | -16.2 | 2.3 | -10* | i | i | 37.0%* | i | i | 109.3* | i
O=C(CNC(=O)Cc1ccccc1)NCc1cccc(C(F)(F)F)c1 | i | -9.8 | -0.26 | i | i | i | . | . | . | . | .
COc1ccc(NC(=O)COC(=O)c2ccc(OC)c(S(=O)(=O)N3CCCC3)c2)cc1OC | . | . | . | . | i | . | . | . | . | . | .
SMILES | KCNQ1 inh | hERG protect | Kir21 inh | KCNK9 block | KCNK3 inh | KCNQ1 act | KCNK9 inh conf | Kir21 sel | KCNK9 uninduced | KCNK3 confirm | KCNK3 noninduced
Cc1sc2nc(CSc3ccccc3)nc(N3CCC(C(N)=O)CC3)c2c1C | i | -7.7 | 0.25 | i | i | i | . | . | . | . | .
COc1cc(/C=C2\C(=N)N3N=C(S(C)(=O)=O)SC3=NC2=O)cc(OC)c1OCCOc1ccccc1C | i | -31.2 | 1.27 | i | i | i | i | i | i | . | .
COc1cc(SC)ccc1C(=O)Nc1cccc(S(=O)(=O)NC2=NCCC2)c1 | . | . | . | . | i | . | . | . | . | . | .
OC(CNc1nc(C(F)(F)F)nc2ccccc12)c1ccccc1 (stereo not given) | i | -10.2 | 1.6 | -12.2* | -12.8* | i | 61.0%* | i | i | 118.3* | i
COc1cccc(C(=O)Nc2nc(-c3ccc4c(c3)OCO4)cs2)c1 | i | -16.2 | 2.54 | -8.99* | -10.4* | i | 26.0%* | i | 25.5%* | 121.3* | 0.136*
Cc1ccc([N+](=O)[O-])c(OCCN2CCc3ccccc3C2)c1 | i | -0.1 | 1.36 | i | i | i | i | i | i | . | .
O=C(Nc1cccc(-c2cc3ccccc3oc2=O)c1)c1ccc(Br)o1 | i | -10.6 | 1.04 | -8.67* | -10.7* | i | 33.5%* | i | i | 121.3* | 0.15*
CCOc1cc(/C=C2\SC(=Nc3ccccc3)N(c3ccccc3)C2=O)ccc1OCC(=O)O | i | -17.3 | 1.88 | i | i | i | . | . | . | . | .
